Measurements gathered from unrelated publications.
Lines come from different studies, so protocols differ.
Target: Serine/threonine-protein kinase PAK 3 (PAK3, Homo sapiens, UniProt O75914)

| SMILES | test | setting | measurement | value |
| --- | --- | --- | --- | --- |
| CCCOc1ccc([C@H]2[C@H](C(=O)O)[C@@H](c3ccc4c(c3)OCO4)CN2CC(=O)Nc2c(CC)cccc2CC)cc1 | cell-free assay, competition with immobilised ligand | 1 µM | remaining binding | 100% |
| COc1cc2ncnc(Nc3ccc(Oc4ccccc4)cc3C)c2cc1OC | enzyme activity, inhibitor | 1 µM | inhibition | 3% |
| COc1cc(Cl)c(C(=O)N[C@@H](CN[C@H]2CC[C@@H](N)CC2)Cc2ccc(C#N)cc2)cc1-c1ccc(CN[C@H](C)c2ccc(C)cc2)o1 | enzyme activity, inhibitor | 1 µM | remaining activity | 101% |
| CN(C)CC#Cc1ccc(OCCCc2sc(N3CCc4cccc(C(=O)Nc5nc6ccccc6s5)c4C3)nc2C(=O)O)c(F)c1 | cell-free assay, competition with immobilised ligand | 1 µM | remaining binding | 97% |
| CCCS(=O)(=O)Nc1ccc(F)c(C(=O)c2c[nH]c3ncc(-c4ccc(Cl)cc4)cc23)c1F | enzyme activity, inhibitor | 1 µM | inhibition | < 20% |
| CCCOc1ccc(OC)c(F)c1C(=O)c1ccc(C(=O)N[C@@H]2CNC[C@H]2NC(=O)c2ccc3[nH]ncc3c2)cc1 | enzyme activity, inhibitor | 10 µM | remaining activity | 51% |
| O=C(O)c1cc(-c2ccc(C3CCNCC3)cc2)c2ccc(-c3ccc(C(F)(F)F)cc3)cc2c1 | cell-free assay, competition with immobilised ligand | 1 µM | remaining binding | 100% |
| CNC(=O)c1cc(Oc2ccc(NC(=O)Nc3ccc(Cl)c(C(F)(F)F)c3)cc2)ccn1 | enzyme activity, inhibitor | 10 µM | inhibition | 74% |
| Cc1sc(C(=O)NC2COC2)cc1-n1cc(NC(=O)Nc2c(F)cccc2Cl)cn1 | enzyme activity, inhibitor | 10 µM | remaining activity | 114% |
| Clc1ccc(Nc2nnc(Cc3ccncc3)c3ccccc23)cc1 | cell-free assay | 0.5 µM | remaining signal | 107% |
| O=C(Nc1cccnn1)N1CC(C/C=C/c2cncc(Oc3ccc(C(F)(F)F)cn3)n2)C1 | cell-free assay, competition with immobilised ligand | 1 µM | remaining binding | 100% |
| Cc1ccc(Nc2nccc(N(C)c3ccc4c(C)n(C)nc4c3)n2)cc1S(N)(=O)=O | enzyme activity, inhibitor | 10 µM | inhibition | 61% |
| O=C(Nc1cnn(-c2csc(C(=O)NC3COC3)c2)c1)Nc1ccccc1Cl | enzyme activity, inhibitor | 5 µM | remaining activity | 97.4% |
| CN1CC(Oc2cnc(C#N)cc2-c2ccn3nc(NC(=O)C4CC4)cc3c2)C1 | enzyme activity, inhibitor | 1 µM | inhibition | -10% |
| C[S+]([O-])c1ccc(-c2nc(-c3ccncc3)c(-c3ccc(F)cc3)[nH]2)cc1 (stereo not drawn) | cell-free assay | 0.5 µM | remaining signal | 102% |
| COc1ccccc1N1CCN(c2ncnc3[nH]nc(Br)c23)CC1 | enzyme activity, inhibitor | 1 µM | inhibition | -12% |
| O=C(N[C@H]1CCCCC/C=C\C2C[C@@]2(C(=O)O)NC(=O)[C@@H]2C[C@@H](Oc3ccncc3)CN2C1=O)OC1CCCC1 (stereo partly drawn) | binding, competition with immobilised ligand | 1 µM | remaining binding | 88% |
| COc1cc2ncnc(Nc3ccc(F)c(Cl)c3)c2cc1OCCCN1CCOCC1 | cell-free assay | 0.5 µM | remaining signal | 106% |
